Laboratory results taken from ChEMBL document CHEMBL4818983, “Structure-activity relationship and hypoglycemic activity of tricyclic matrines with advantage of treating diabetic nephropathy” (Eur J Med Chem, 2020).
Activity calls are given as the source filed them. No cut-off for these calls is given here.

Experiments:
Mus musculus [1] = experiment: Anti-diabetic activity in overnight fasted diabetic KK-Ay mouse assessed as reduction in blood glucose AUC at 50 to 100 mg/kg, po measured after 35 days by oral glucose tolerance test; format: functional, organism-based; details: dose 50-100 mg/kg, time 35.0 day
Outline: (§1)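 KK-Ay mice orally treated with 50 or 100 mg/kg compound or 5 mg/kg rosiglitazone, C57BL/6J as normal controls. After 35 days of treatment, oral glucose tolerance test and insulin tolerance test run. Blood glucose plotted against time, AUC calculated. Mean ± SD, 8-9 mice per group.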

Mus musculus [2] = experiment: Anti-diabetic activity in overnight fasted diabetic KK-Ay mouse assessed as increase in insulin responsiveness by measuring blood glucose at 50 to 100 mg/kg, po measured after 35 days by insulin tolerance test; format: functional, organism-based; details: dose 50-100 mg/kg, time 35.0 day; outline: as §1
Mus musculus [3] = experiment: Anti-diabetic activity in high fat diet-fed KK-Ay mouse model of obesity and diabetes assessed as improved pathological changes in kidney at 50 to 100 mg/kg, po by hematoxylin and eosin staining based histopathological analysis; format: functional, organism-based; details: dose 50-100 mg/kg
Outline: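 Mice sacrificed at study end, with KK-Ay given 50 or 100 mg/kg compound or 5 mg/kg rosiglitazone orally and C57BL/6J as normal controls. Kidney and pancreas sections H&E stained, imaged at 200×, pathological changes scored. Mean ± SD of 8-9 mice per group.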

Mus musculus [4] = experiment: Antidiabetic activity in KK-Ay mouse assessed as effect on cholesterol level at 50 mg/kg, […] by ELISA (reference value: 7.38 +/- 1.03 mM); format: functional
Mus musculus [5] = experiment: Antidiabetic activity in KK-Ay mouse assessed as effect on insulin level at 50 mg/kg, […] by ELISA (reference value: 226 +/- 15.5 mU/l); format: functional
Mus musculus [6] = experiment: Antidiabetic activity in KK-Ay mouse assessed as effect on Triglycerides level at 50 mg/kg, […] by ELISA (reference value: 4.01 +/- 1.83 mM); format: functional
Mus musculus [7] = experiment: Antidiabetic activity in KK-Ay mouse assessed as reduction in fasting blood glucose level at 50 mg/kg, po for 50 days by glucose oxidase method (reference value: 13.2 +/- 2.51 mM); format: functional; details: time 50 day
Outline: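 Lipogenic-diet KK-Ay mice given 50 or 100 mg/kg compound or 5 mg/kg rosiglitazone orally for 50 days, C57BL/6J as normal controls. Fasting blood glucose, glycosylated haemoglobin, AGE, insulin, HOMA-IR, cholesterol, LDL-c, TG, serum creatinine and BUN determined. Mean ± SD, 8-9 mice per group.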

L6 [8] = experiment: Induction of glycolysis in rat L6 cells assessed as reduction in cellular ATP production at 10 to 40 uM measured after 24 hrs; format: functional, cell-based; details: dose 10-40 µM
Outline: (§2)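 L6 myotubes treated with DMSO, compound or RGZ (20 μM) at the indicated concentrations for 24 h. Culture supernatants assayed for glucose consumption and lactate release; lysed cells assayed for ATP, normalized to protein. Mean ± SD of 3 independent experiments vs DMSO.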

Mus musculus [9] = experiment: Antidiabetic activity in KK-Ay mouse assessed as effect on AGE level at 100 mg/kg, […] by ELISA (Rvb 2.85 +/- 0.92 ug/ml); format: functional
HepG2 [10] = experiment: Induction of glycolysis in human HepG2 cells assessed as increase in lactate release at 10 to 40 uM measured after 24 hrs; details: dose 10-40 µM
Mus musculus [11] = experiment: Antidiabetic activity in KK-Ay mouse assessed as effect on HOMA-IR level at 100 mg/kg, […] by ELISA (reference value: 137 +/- 18.4); format: functional
[12] = Effect on high fat diet-fed C57BL/6J mouse model of obesity and diabetes assessed as food intake; details: in vivo
Mus musculus [13] = experiment: Antidiabetic activity in KK-Ay mouse assessed as effect on serum Creatinine level at 50 mg/kg, po for 24 hrs by ELISA (reference value: 124 +/- 35.1 uM); format: functional
Mus musculus [14] = experiment: Antidiabetic activity in KK-Ay mouse assessed as effect on serum Creatinine level at 100 mg/kg, po for 24 hrs by ELISA (reference value: 124 +/- 35.1 uM); format: functional
[15] = Effect on high fat diet-fed KK-Ay mouse model of obesity and diabetes assessed as water intake at 100 mg/kg, po (reference value: 21.2 +/- 4.17 ml/day); format: ADME, organism-based; details: in vivo
Outline: (§3)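 KK-Ay mice on lipogenic diet, with C57BL/6J mice as normal controls, dosed orally at 50 or 100 mg/kg (test) or 5 mg/kg (RGZ). Food intake (g/day), water intake (mL/day) and body weight recorded before and after treatment; body weight gain calculated. Mean±SD, 8-9 mice per group.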

[16] = Acute toxicity in Kunming mouse assessed as effect on blood CRE level at 250 to 1000 mg/kg, po administered as single dose measured for 7 days; format: organism-based; details: in vivo, 168 h, dose 250-1000 mg/kg, time 7 day
Outline: (§4)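 Kunming mice each received one oral dose at 250, 500, 750 or 1000 mg·kg^-1 and were closely monitored for 7 days. At the end, blood was sampled and GOT, GPT, BUN and CRE were measured […] as liver and kidney function markers.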

[17] = Acute toxicity in Kunming mouse assessed as effect on blood GOT level at 250 to 1000 mg/kg, po administered as single dose measured for 7 days; format: organism-based; details: in vivo, 168 h, dose 250-1000 mg/kg, time 7 day; outline: as §4
[18] = Cytotoxicity against human HepG2 cells after 24 hrs by MTT assay; format: cell-based
Outline: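 HepG2 cells exposed to compound; cell growth measured; CC50 derived from the concentration–growth relationship.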

HepG2 [19] = experiment: Increase in glucose consumption in human HepG2 cells at 10 to 40 uM measured after 24 hrs; format: functional, cell-based; details: dose 10-40 µM
Outline: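 HepG2 cells treated 24 h at the indicated concentrations; RGZ as reference. Supernatants used for glucose consumption and lactate release; lysed cells used for ATP, normalized to protein content. Mean ± SD of 3 or 4 separate experiments; compared with DMSO.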

[20] = Effect on high fat diet-fed KK-Ay mouse model of obesity and diabetes assessed as food intake at 100 mg/kg, po (reference value: 5.67 +/- 0.55 g/day); format: ADME, organism-based; details: in vivo; outline: as §3
L6 [21] = experiment: Increase in glucose consumption in rat L6 cells at 10 to 40 uM measured after 24 hrs; format: functional, cell-based; details: dose 10-40 µM; outline: as §2
[22] = Acute toxicity in po dosed Kunming mouse administered as single dose measured for 7 days; format: organism-based; details: in vivo, time 7 day
Outline: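 Kunming mice each received one oral dose at 250, 500, 750 or 1000 mg·kg^-1 and were closely monitored for 7 days. The median lethal dose (LD50) was estimated from this single-dose experiment.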

Mus musculus [23] = organism: Mus musculus; experiment: Anti-diabetic activity in high fat diet-fed C57BL/6J mouse model of obesity and diabetes assessed as reduction in urine glucose level measured after 24 hrs; format: functional, organism-based
Outline: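 Before study end, 24-h urine collected from C57BL/6J controls and KK-Ay mice (untreated, oral 50 or 100 mg/kg compound, or 5 mg/kg rosiglitazone). Volume, glucose, total protein and microalbumin measured by kits. Mean ± SD, 8-9 mice per group, vs C57BL/6J or untreated KK-Ay.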

[24] = Effect on high fat diet-fed po dosed C57BL/6J mouse model of obesity and diabetes assessed as water intake; format: organism-based; details: in vivo

For CCCC[C@@H]1[C@H]2CCCN3CCC[C@@H](CN1S(=O)(=O)c1ccc(C(F)(F)F)cc1)[C@@H]23, the Activity (Mus musculus [1]) was “Active”, the Activity (Mus musculus [2]) was “Active” and the Activity (Mus musculus [3]) was “Active”. It also gave an Activity (Mus musculus [4]) of 7.05 mM, an Activity (Mus musculus [5]) of 177 mU/L and an Activity (Mus musculus [6]) of 2.89 mM. The Activity (Mus musculus [7]) was 9.44 mM, the Activity (L6 [8]) was “Active” and the Activity (Mus musculus [9]) was 1.13 µg/mL. The Activity (HepG2 [10]) was “Dose-Dependent Effect”, the Activity (Mus musculus [11]) was 46.5 and the Activity [12] was 4.29 g/day. It also gave an Activity (Mus musculus [13]) of 88.8 µM, an Activity (Mus musculus [14]) of 70.4 µM and an Activity [15] of 11.9 mL/day. For the same compound, the Activity [16] was “Non-Toxic”, the Activity [17] was “Non-Toxic” and the CC50 at 24 h [18] was 642 µM. The Activity (HepG2 [19]) was “Dose-Dependent Effect”, the Activity [20] was 5.28 g/day and the Activity (L6 [21]) was “Dose-Dependent Effect”. The LD50 at 168 h [22] was 1000 mg/kg, the Activity (Mus musculus [23]) was “Active” and the Activity [24] was 4.38 mL/day.
